Data on three compounds can be found in ChEMBL document CHEMBL1152552, “Death receptor 5 promoter-enhancing compounds isolated from Catimbium speciosum and their enhancement effect on TRAIL-induced apoptosis” (Bioorg Med Chem, 2009).

The term IC50 denotes the concentration at which inhibition is half-maximal. Low values mean inhibition by little substance, high ones a need for much substance.

For test [1], the target named is Tumor necrosis factor receptor superfamily member 10B (Homo sapiens) (UniProt O14763). Kind of test: Induction of DR5 receptor promotor activity in human DLD1 cells co-transfected with Sac1 at 43.9 uM after 24 hrs by luciferase assay. The class given is cell-based. Conditions: DLD-1.
Test [2] has the same target. Kind of test: Induction of DR5 receptor promotor activity in human DLD1 cells co-transfected with Sac1 at 39 uM after 24 hrs by luciferase assay. It counts as cell-based. Conditions: DLD-1.
Test [3] concerns DLD-1. Kind of test: Induction of DR5 protein expression in human DLD1 cells co-transfected with Sac1 cells after 24 hrs by Western blot analysis. It counts as functional, cell-based. In a few lines: (§1)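 Lysates of DLD1/TR cells treated 24 h (procaspase-8 after combined TRAIL exposure). Equal protein resolved by SDS-PAGE: 15% for Bcl-xL, 12.5% for DR5, 10% for caspase-8. Transferred to PVDF and probed 1 h at room temperature with primary antibody, then HRP secondary 1 h. Chemiluminescent detection with β-actin as loading control.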

Test [4] relates to DLD-1. Kind of test: Induction of apoptosis in TRAIL-resistant human DLD1 cells assessed as late apoptotic cells at 9.3 uM after 24 hrs using annexin-V-FITC/propidium iodide staining by flow cytometry in presence of TRAIL. The class given is functional. (In general: Flow cytometry measures light scatter and fluorescence of single cells or particles in a stream.)
In test [5] the test system is DLD-1. Kind of test: Cytotoxicity against human DLD1 cells co-transfected with Sac1 after 24 hrs. It counts as functional, cell-based. Conditions: DLD-1, 24 h.
In test [6] the test system is DLD-1. Kind of test: Decrease in Bcl-xL mRNA expression in human DLD1 cells co-transfected with Sac1 cells at 18.5 uM after 24 hrs by RT-PCR analysis. It counts as functional, cell-based.
The subject of test [7] is DLD-1. Kind of test: Decrease in Bcl-xL protein expression in human DLD1 cells co-transfected with Sac1 cells after 24 hrs by Western blot analysis. The class given is functional, cell-based. The method, boiled down: as §1
(In general: In western blotting, separated proteins are transferred to a membrane and probed.)

Test [8] relates to DLD-1. The test is described as follows: Induction of DR5 gene expression in human DLD1 cells co-transfected with Sac1 cells at 18.5 uM after 24 hrs by RT-PCR analysis.
The subject of test [9] is DLD-1. The test is described as follows: Induction of apoptosis in TRAIL-resistant human DLD1 cells assessed as late apoptotic cells at 18.5 uM after 24 hrs using annexin-V-FITC/propidium iodide staining by flow cytometry in presence of TRAIL. It counts as functional.
The subject of test [10] is DLD-1. Kind of test: Induction of apoptosis in TRAIL-resistant human DLD1 cells assessed as early apoptotic cells at 9.3 uM after 24 hrs using annexin-V-FITC/propidium iodide staining by flow cytometry in presence of TRAIL. The class given is functional.
In test [11] the test system is DLD-1. Kind of test: Induction of apoptosis in TRAIL-resistant human DLD1 cells assessed as accumulation in sub-G1 phase at 18.5 uM after 24 hrs using annexin-V-FITC/propidium iodide staining by flow cytometry in presence of TRAIL/human recombinant DR4/Fc chimera protein. The class given is functional, cell-based. The method, boiled down:
(§2)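 DLD1/TR cells incubated 24 h with 18.5 uM test agent and 100 ng/mL TRAIL, plus 2.5 ug/mL human recombinant DR5/Fc or DR4/Fc chimera. Ethanol-fixed, PI/RNase stained, sub-G1 fraction read by flow cytometry (at least 20,000 events). Run in triplicate.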

Test [12] concerns DLD-1. Kind of test: Induction of apoptosis in TRAIL-resistant human DLD1 cells assessed as accumulation in sub-G1 phase at 9.3 uM after 24 hrs using annexin-V-FITC/propidium iodide staining by flow cytometry in presence of TRAIL. It counts as functional.
The subject of test [13] is AGS. Kind of test: Induction of apoptosis in TRAIL-resistant human AGS cells assessed as early apoptotic cells at 9.3 uM after 24 hrs using annexin-V-FITC/propidium iodide staining by flow cytometry in presence of TRAIL. The class given is functional.
In test [14] the test system is DLD-1. The test is described as follows: Induction of DR5 gene expression in human DLD1 cells co-transfected with Sac1 cells at 9.3 uM after 24 hrs by RT-PCR analysis. The class given is functional.
The subject of test [15] is DLD-1. The test is described as follows: Induction of DR4 gene expression in human DLD1 cells co-transfected with Sac1 cells after 24 hrs by RT-PCR analysis. The class given is functional, cell-based.
Test [16] deals with DLD-1. The test is described as follows: Decrease in Bcl-xL mRNA expression in human DLD1 cells co-transfected with Sac1 cells at 9.3 uM after 24 hrs by RT-PCR analysis. The class given is functional, cell-based.
Test [17] has as its system DLD-1. Kind of test: Induction of apoptosis in TRAIL-resistant human DLD1 cells assessed as accumulation in sub-G1 phase at 18.5 uM after 24 hrs using annexin-V-FITC/propidium iodide staining by flow cytometry in presence of TRAIL/human recombinant DR5/Fc chimera protein. It counts as functional, cell-based. In a few lines: as §2
For test [18], the system named is AGS. The test is described as follows: Induction of apoptosis in TRAIL-resistant human AGS cells assessed as late apoptotic cells at 18.5 uM after 24 hrs using annexin-V-FITC/propidium iodide staining by flow cytometry in presence of TRAIL. It counts as functional.
Test [19] concerns AGS. The test is described as follows: Induction of apoptosis in TRAIL-resistant human AGS cells assessed as early apoptotic cells at 18.5 uM after 24 hrs using annexin-V-FITC/propidium iodide staining by flow cytometry in presence of TRAIL. It counts as functional.
Test [20] deals with DLD-1. Kind of test: Increase in CHOP mRNA expression in human DLD1 cells co-transfected with Sac1 cells. The class given is functional, cell-based.
Test [21] relates to DLD-1. Kind of test: Induction of apoptosis in TRAIL-resistant human DLD1 cells assessed as accumulation in sub-G1 phase at 18.5 uM after 24 hrs using annexin-V-FITC/propidium iodide staining by flow cytometry in presence of TRAIL/z-IETD-fmk caspase 8 inhibitor. The class given is functional, cell-based. In a few lines: (§3)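 DLD1/TR cells incubated 24 h with 18.5 uM test agent and 100 ng/mL TRAIL, plus either caspase-8 inhibitor z-IETD-fmk at 25 uM or caspase-9 inhibitor z-LEHD-fmk at 20 uM. Ethanol-fixed, PI/RNase stained, sub-G1 fraction read by flow cytometry (at least 20,000 events). Run in triplicate.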

Test [22] deals with DLD-1. The test is described as follows: Induction of apoptosis in TRAIL-resistant human DLD1 cells assessed as accumulation in sub-G1 phase at 18.5 uM after 24 hrs using annexin-V-FITC/propidium iodide staining by flow cytometry in presence of TRAIL/caspase 9 inhibitor. The class given is functional, cell-based. In a few lines: as §3
The target of test [23] is Tumor necrosis factor receptor superfamily member 10B (Homo sapiens) (UniProt O14763). The test is described as follows: Induction of DR5 receptor promotor activity in human DLD1 cells co-transfected with Sac1 cells at 18.5 uM after 24 hrs by luciferase assay. It counts as cell-based.
Test [24] relates to AGS. Kind of test: Induction of apoptosis in TRAIL-resistant human AGS cells assessed as late apoptotic cells at 9.3 uM after 24 hrs using annexin-V-FITC/propidium iodide staining by flow cytometry in presence of TRAIL. It counts as functional.
For test [25], the system named is DLD-1. The test is described as follows: Induction of apoptosis in TRAIL-resistant human DLD1 cells assessed as early apoptotic cells at 18.5 uM after 24 hrs using annexin-V-FITC/propidium iodide staining by flow cytometry in presence of TRAIL. It counts as functional.
Test [26] relates to DLD-1. Kind of test: Induction of apoptosis in TRAIL-resistant human DLD1 cells assessed as accumulation in sub-G1 phase after 24 hrs using annexin-V-FITC/propidium iodide staining by flow cytometry. It counts as functional.
Test [27] has as its system DLD-1. The test is described as follows: Decrease in procaspase 8 in TRAIL-resistant human DLD1 cells co-transfected with Sac1 cells at 18.5 uM by Western blot analysis in presence of TRAIL. The class given is functional, cell-based. In a few lines: as §1
Test [28] deals with DLD-1. The test is described as follows: Activation of caspase 3 in TRAIL-resistant human DLD1 cells co-transfected with Sac1 cells by luminescent assay in presence of TRAIL. The class given is functional, cell-based. The method, boiled down:
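Cells exposed 24 h to 4.6, 9.3 or 18.5 uM test agent and/or 100 ng/mL TRAIL, harvested and lysed. Lysate incubated with luminogenic z-DEVD-aminoluciferin substrate (Caspase-Glo 3/7) for 1 h at room temperature; luminescence read on a luminometer.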

The subject of test [29] is DLD-1. The test is described as follows: Induction of apoptosis in TRAIL-resistant human DLD1 cells assessed as accumulation in sub-G1 phase at 18.5 uM after 24 hrs using annexin-V-FITC/propidium iodide staining by flow cytometry in presence of TRAIL. The class given is functional.

Molecules are shown by their SMILES. Activity calls are given as the source filed them. No cut-off for these calls is given here.

Tumor necrosis factor receptor superfamily member 10B (Homo sapiens), sequence (O14763 whole entry): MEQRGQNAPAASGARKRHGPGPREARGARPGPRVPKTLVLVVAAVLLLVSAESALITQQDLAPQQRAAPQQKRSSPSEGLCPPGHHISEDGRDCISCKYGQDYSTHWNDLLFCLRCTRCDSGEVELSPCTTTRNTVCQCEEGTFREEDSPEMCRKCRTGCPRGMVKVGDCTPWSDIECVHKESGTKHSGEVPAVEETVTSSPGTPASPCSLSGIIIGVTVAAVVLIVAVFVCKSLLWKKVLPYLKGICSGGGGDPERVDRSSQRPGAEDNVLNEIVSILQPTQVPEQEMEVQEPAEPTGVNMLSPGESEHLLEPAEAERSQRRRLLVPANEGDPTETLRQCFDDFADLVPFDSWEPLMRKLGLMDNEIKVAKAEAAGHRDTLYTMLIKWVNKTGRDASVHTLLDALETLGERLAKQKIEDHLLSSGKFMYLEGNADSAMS

`COc1cc(/C=C/c2ccccc2)oc(=O)c1` came in with a fold change (FC) in [1] of 2.5.
In turn, `O=C1C[C@@H](c2ccccc2)Oc2cc(O)cc(O)c21` came in with a fold change (FC) in [2] of 2.5.
For the compound `COc1cc(O)cc(O)c1C(=O)/C=C/c1ccccc1` [CARDAMOMIN], the Activity entry is “Dose-dependent effect” in test [3]; 14.3% in test [4]; “Dose-dependent effect” in test [7]; 20.5% in test [9]; 14.1% in [10]; 41.9% in [12]. Further, the Activity in [13] was 15%; in [15], “Dose-dependent effect”; in test [18], 5%; in test [19], 30.2%; in [20], “Dose-dependent effect”; in test [24], 3%. For the same compound, the Activity in [25] is 26.7%; in [26], 15.5%; in test [28] it was “Dose-dependent effect”; in test [29], 55.8%. The compound further had an IC50 in test [5] of 41.8 µM. Besides, the result in [6], in test [16], in test [17] and in [27] was Active. The figures for the “fold change (FC)” value in test [8], in test [14] and in [23] were 4.1, 2 and 4.1, respectively. Moreover, the result in [11], in [21] and in test [22] was inactive.
